Measurements taken from ChEMBL document CHEMBL4619737, “Influence of side-chain changes on histone deacetylase inhibitory and cytotoxicity activities of curcuminoid derivatives” (Bioorg Med Chem Lett, 2020).
Values after ≈ are worked out from the molar mass of the structure shown. Active and inactive are the calls of the source. No cut-off for these calls is given here.

Experiments:
Vero [1] = assay: Cytotoxicity against African green monkey Vero cells assessed as reduction in cell viability incubated for 72 hrs by MTT assay; type: cell-based; conditions: Chlorocebus sabaeus
Vero [2] = assay: Cytotoxicity against African green monkey Vero cells assessed as reduction in cell viability incubated for 48 hrs by MTT assay; type: cell-based; conditions: Chlorocebus sabaeus
Vero [3] = assay: Cytotoxicity against African green monkey Vero cells assessed as reduction in cell viability incubated for 24 hrs by MTT assay; type: cell-based; conditions: Chlorocebus sabaeus
HeLa [4] = assay: Antiproliferative activity against human HeLa cells incubated for 24 hrs by MTT assay; type: functional, cell-based
HeLa [5] = assay: Antiproliferative activity against human HeLa cells incubated for 48 hrs by MTT assay; type: functional, cell-based
HeLa [6] = assay: Antiproliferative activity against human HeLa cells incubated for 72 hrs by MTT assay; type: functional, cell-based
HCT-116 [7] = assay: Antiproliferative activity against human HCT116 cells incubated for 24 hrs by MTT assay; type: functional, cell-based; conditions: HCT-116, 24 h
HCT-116 [8] = assay: Antiproliferative activity against human HCT116 cells incubated for 48 hrs by MTT assay; type: functional, cell-based; conditions: HCT-116, 48 h
HCT-116 [9] = assay: Antiproliferative activity against human HCT116 cells incubated for 72 hrs by MTT assay; type: functional, cell-based; conditions: HCT-116, 72 h
MCF7 [10] = assay: Antiproliferative activity against human MCF7 cells incubated for 24 hrs by MTT assay; type: functional, cell-based; conditions: MCF7, 24 h
MCF7 [11] = assay: Antiproliferative activity against human MCF7 cells incubated for 48 hrs by MTT assay; type: functional, cell-based; conditions: MCF7, 48 h
MCF7 [12] = assay: Antiproliferative activity against human MCF7 cells incubated for 72 hrs by MTT assay; type: functional, cell-based; conditions: MCF7, 72 h
Histone deacetylase 1 = Histone deacetylase 1 (Homo sapiens, UniProt Q13547); assay: Inhibition of HDAC1 (unknown origin)
Histone deacetylase 2 = Histone deacetylase 2 (Homo sapiens, UniProt Q92769); assay: Inhibition of HDAC2 (unknown origin)
Histone deacetylase 8 = target: T1, Histone deacetylase 8 (Homo sapiens, UniProt Q9BY41); assay: Inhibition of HDAC8 (unknown origin)
T1 sequence (Q9BY41 whole entry): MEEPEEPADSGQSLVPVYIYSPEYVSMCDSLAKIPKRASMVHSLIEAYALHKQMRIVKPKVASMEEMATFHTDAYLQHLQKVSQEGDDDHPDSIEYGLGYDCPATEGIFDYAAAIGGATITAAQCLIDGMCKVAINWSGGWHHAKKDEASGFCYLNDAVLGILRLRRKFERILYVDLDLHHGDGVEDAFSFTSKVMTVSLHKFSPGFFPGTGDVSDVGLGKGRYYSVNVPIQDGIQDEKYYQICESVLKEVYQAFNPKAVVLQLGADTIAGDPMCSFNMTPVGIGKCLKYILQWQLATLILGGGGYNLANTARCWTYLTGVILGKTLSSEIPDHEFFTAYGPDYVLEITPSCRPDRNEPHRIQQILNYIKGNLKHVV

[13] = target: Histone deacetylase (Homo sapiens) (UniProt Q13547+O15379+Q9UBN7+Q92769+Q9UQL6+Q8WUI4+Q9BY41+Q96DB2+P56524+Q9UKV0+Q969S8); assay: Inhibition of HDAC in human HCT116 cells assessed as accumulation of acetylated histone H3 levels at 40 ug/ml incubated for 24 hrs by Western blot analysis; type: cell-based; conditions: HCT-116
How it was run: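 HCT116 cells exposed for 24 h to compound at 10–60 μg/mL, with a 1:1 (v/v) absolute ethanol/DMSO vehicle control. Cells were harvested, and extracted proteins were separated by SDS-PAGE. Acetylated H3 was detected by immunoblotting with ERK1/2 as the loading control. Band intensities were quantified by densitometry and expressed as fold relative to the internal control.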

Histone deacetylase = assay: Inhibition of HDAC in human HeLa cell nuclear extract using fluor-de-lys as substrate by spectrofluorometric analysis; type: cell-free

Sequence of Histone deacetylase 1 (Q13547 whole entry): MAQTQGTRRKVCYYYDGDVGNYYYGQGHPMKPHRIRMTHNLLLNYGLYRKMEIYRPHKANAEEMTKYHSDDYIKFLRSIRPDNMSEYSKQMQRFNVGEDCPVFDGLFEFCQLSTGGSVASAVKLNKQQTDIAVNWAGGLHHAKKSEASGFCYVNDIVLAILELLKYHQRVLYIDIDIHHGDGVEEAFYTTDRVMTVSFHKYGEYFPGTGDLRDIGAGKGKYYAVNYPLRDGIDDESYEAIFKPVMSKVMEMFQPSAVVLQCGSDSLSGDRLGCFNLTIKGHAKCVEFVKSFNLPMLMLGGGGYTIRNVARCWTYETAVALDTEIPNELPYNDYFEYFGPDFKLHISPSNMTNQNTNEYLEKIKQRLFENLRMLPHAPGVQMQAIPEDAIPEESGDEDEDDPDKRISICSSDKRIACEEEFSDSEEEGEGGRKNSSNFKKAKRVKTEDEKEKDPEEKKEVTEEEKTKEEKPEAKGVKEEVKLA
Sequence of Histone deacetylase 2 (Q92769 whole entry): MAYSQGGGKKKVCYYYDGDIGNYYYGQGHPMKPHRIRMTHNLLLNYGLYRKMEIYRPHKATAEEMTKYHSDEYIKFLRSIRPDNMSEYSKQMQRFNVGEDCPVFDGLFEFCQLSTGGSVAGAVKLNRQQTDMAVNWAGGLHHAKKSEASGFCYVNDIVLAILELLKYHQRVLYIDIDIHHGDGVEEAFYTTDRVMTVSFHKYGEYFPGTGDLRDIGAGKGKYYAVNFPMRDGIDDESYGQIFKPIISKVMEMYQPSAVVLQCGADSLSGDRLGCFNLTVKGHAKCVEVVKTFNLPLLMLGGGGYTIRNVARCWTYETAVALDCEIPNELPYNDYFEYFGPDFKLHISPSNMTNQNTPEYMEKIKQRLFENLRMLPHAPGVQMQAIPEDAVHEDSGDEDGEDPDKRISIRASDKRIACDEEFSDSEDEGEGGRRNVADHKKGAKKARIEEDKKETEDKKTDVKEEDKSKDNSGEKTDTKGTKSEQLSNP

Row | Structure (SMILES) | IC50 (HeLa [4]) [µg/mL] | IC50 (HeLa [5]) [µg/mL] | IC50 (HeLa [6]) [µg/mL] | IC50 (HCT-116 [7]) [µg/mL] | IC50 (HCT-116 [8]) [µg/mL] | IC50 (HCT-116 [9]) [µg/mL] | IC50 (MCF7 [10]) [µg/mL] | IC50 (MCF7 [11]) [µg/mL] | IC50 (MCF7 [12]) [µg/mL] | Ki (Histone deacetylase 1) [µM] | Ki (Histone deacetylase 2) [µM] | Ki (Histone deacetylase 8) [µM] | inhibition [13] | IC50 (Histone deacetylase) [µM] | IC50 (Vero [1]) [µg/mL] | IC50 (Vero [2]) [µg/mL] | IC50 (Vero [3]) [µg/mL]
1 | CCC(C)Oc1ccc(/C=C/C(O)=C/C(=O)/C=C/c2ccc(O)c(OC)c2)cc1 (centres undefined) | 55.2 (≈ 140 µM) | 14 (≈ 35.6 µM) | 9.33 (≈ 23.7 µM) | 43.6 (≈ 111 µM) | 8.53 (≈ 21.6 µM) | 7.33 (≈ 18.6 µM) | > 100 | 46.3 (≈ 117 µM) | 18.1 (≈ 45.8 µM) | 2.5 | 1.06 | 3.6 |  |  | > 100 | > 100 | > 100
2 | CCC(C)Oc1ccc(/C=C/C(=O)/C=C(O)/C=C/c2ccc(OC(C)CC)c(OC)c2)cc1OC (centres undefined) | > 100 | 17.5 (≈ 36.4 µM) | 10.2 (≈ 21.2 µM) | 28.7 (≈ 59.7 µM) | 10.8 (≈ 22.5 µM) | 7.89 (≈ 16.4 µM) | > 100 | 42.1 (≈ 87.6 µM) | 13.9 (≈ 28.9 µM) | 20.7 | 7.47 | 10.2 |  |  | > 100 | > 100 | > 100
3 | COc1cc(/C=C/C(=O)/C=C(O)/C=C/c2ccc(OC(C)C(N)=O)c(OC)c2)ccc1OC(C)C(N)=O (centres undefined) | 32.3 (≈ 63.3 µM) | 25.8 (≈ 50.5 µM) | 19.6 (≈ 38.3 µM) | 27.9 (≈ 54.7 µM) | 23.7 (≈ 46.4 µM) | 14.6 (≈ 28.6 µM) | 51.4 (≈ 101 µM) | 38.3 (≈ 75.1 µM) | 30.7 (≈ 60.2 µM) | 0.936 | 0.55 | 0.88 | Active |  | 18.7 (≈ 36.5 µM) | 25.6 (≈ 50.1 µM) | > 100
4 | COc1cc(/C=C/C(=O)/C=C(O)/C=C/c2ccc(OCC(=O)O)c(OC)c2)ccc1OCC(=O)O | > 100 | > 100 | > 100 | > 100 | > 100 | > 100 | > 100 | > 100 | > 100 | 1.96 | 3.99 | 14.2 |  |  | > 100 | > 100 | > 100

Continued, in another order:

Row | IC50 (HeLa [4]) [µg/mL] | IC50 (HeLa [5]) [µg/mL] | IC50 (HeLa [6]) [µg/mL] | IC50 (HCT-116 [7]) [µg/mL] | IC50 (HCT-116 [8]) [µg/mL] | IC50 (HCT-116 [9]) [µg/mL] | IC50 (MCF7 [10]) [µg/mL] | IC50 (MCF7 [11]) [µg/mL] | IC50 (MCF7 [12]) [µg/mL] | Ki (Histone deacetylase 1) [µM] | Ki (Histone deacetylase 2) [µM] | Ki (Histone deacetylase 8) [µM] | inhibition [13] | IC50 (Histone deacetylase) [µM] | Structure (SMILES) | IC50 (Vero [1]) [µg/mL] | IC50 (Vero [2]) [µg/mL] | IC50 (Vero [3]) [µg/mL]
5 | 5.39 (≈ 14.6 µM) | 3.57 (≈ 9.69 µM) | 3.56 (≈ 9.66 µM) | 3.83 (≈ 10.4 µM) | 2.67 (≈ 7.25 µM) | 2.4 (≈ 6.51 µM) | 2.94 (≈ 7.98 µM) | 2.08 (≈ 5.65 µM) | 2.03 (≈ 5.51 µM) |  |  |  |  |  | COc1cc(/C=C/C(=O)CC(=O)/C=C/c2ccc(O)c(OC)c2)ccc1O [CURCUMIN] | 11 (≈ 29.8 µM) | 17.9 (≈ 48.5 µM) | 25 (≈ 67.9 µM)
6 |  |  |  |  |  |  |  |  |  |  |  |  |  | 72 | COc1cc(CNC(=O)CCCCC(O)CC(C)C)ccc1O (centres undefined) |  |  | 
